Measurements from ChEMBL document CHEMBL1156174, “Antiproliferative activity of synthetic naphthoquinones related to lapachol. First synthesis of 5-hydroxylapachol” (Bioorg Med Chem, 2010).

Assays:
HeLa = test: Growth inhibition of human HeLa cells after 48 hrs by sulforhodamine B assay; type: functional
In short: (§1)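 Cells in RPMI 1640 with 5% heat-inactivated FCS and 2 mM L-glutamine at 37 °C, 5% CO2. Seeded per well: 7500 (HBL-100, SW1573), 15,000 (A2780, HeLa, T47D) or 20,000 (WiDr). Drug added day 1 in triplicate dilutions (DMSO 0.25% v/v) for 48 h. Cells fixed with cold TCA, 60 min, 4 °C, then SRB stained and read at 492 nm. NCI percentage-growth formulas used; GI50 taken at PG +50.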

A2780 = test: Growth inhibition of human A2780 cells after 48 hrs by sulforhodamine B assay; type: functional; conditions: A2780, 48 h; in short: as §1
WiDr = test: Growth inhibition of human WiDr cells after 48 hrs by sulforhodamine B assay; type: functional; in short: as §1
SW1573 = test: Growth inhibition of human SW1573 cells after 48 hrs by sulforhodamine B assay; type: functional; conditions: SW1573, 48 h; in short: as §1
HBL-100 = test: Growth inhibition of human HBL100 cells after 48 hrs by sulforhodamine B assay; type: functional; conditions: HBL-100, 48 h; in short: as §1
T47D = test: Growth inhibition of human T47D cells after 48 hrs by sulforhodamine B assay; type: functional; in short: as §1
Artemia salina = test: Toxicity in Artemia salina; type: organism-based; conditions: in vivo

SMILES | GI50 (HeLa) [µM] | GI50 (A2780) [µM] | GI50 (WiDr) [µM] | GI50 (SW1573) [µM] | GI50 (HBL-100) [µM] | GI50 (T47D) [µM] | Activity (Artemia salina) [ppm]
CN(C)C1=CC(=O)c2cccc(O)c2C1=O | 7.1 | 2.4 | 17 | 5.3 | 5.7 | 34 | 
CC1(C)CCC2=C(O1)C(=O)c1ccccc1C2=O [ALPHA-LAPACHONE] | 15 | 4 | 26 | 3.1 | 14 | 25 | 
CC(C)(O[N+](=O)[O-])C1CC2=C(O1)C(=O)c1ccccc1C2=O (centres undefined) | 1.8 | 2.1 | 4.8 | 2.5 | 2.1 | 20 | 
CC(C)=CCOC1=CC(=O)c2c(O)cccc2C1=O | 18 | 12 | 18 | 17 | 27 | 28 | 
CC(C)=CCC1=C(O)C(=O)c2c(O)cccc2C1=O | 2.6 | 3.9 | 19 | 18 | 21 | 30 | 
COC1=C(CC=C(C)C)C(=O)c2c(O)cccc2C1=O | 3.5 | 1.8 | 20 | 4.8 | 20 | 22 | 
CC1(C)C2=C(OC1CI)C(=O)c1cccc(O)c1C2=O (centres undefined) | 1.7 | 1.7 | 2 | 1.3 | 1.9 | 1.8 | 
O=C1C=CC(=O)c2c(O)cccc21 [JUGLONE] | 89 | 64 | 81 | 50 | 66 | 77 | 
C=C(C)C1CC2=C(O1)C(=O)c1ccccc1C2=O (stereo not drawn) [DEHYDROISO-ALPHA-LAPACHONE] | 2.1 | 2.6 | 2.7 | 1.9 | 2.3 | 21 | 
O=C1C=C(O)c2c(O)cccc2C1=O | > 100 | > 100 | > 100 | > 100 | > 100 | > 100 | 
NC1=CC(=O)c2cccc(O)c2C1=O | 5.7 | 3.1 | 3.5 | 2 | 2.9 | 4 | 
C=CC(C)(C)C1=C(O)C(=O)c2cccc(O)c2C1=O | 28 | 26 | 31 | 36 | 31 | 27 | 
CC(C)(O[N+](=O)[O-])C1CC2=C(O1)C(=O)c1cccc(O)c1C2=O (centres undefined) | 2.2 | 2.2 | 18 | 2.8 | 2.8 | 23 | 
CC(C)(I)C1CC2=C(O1)C(=O)c1cccc(O)c1C2=O (centres undefined) | 2.4 | 2.1 | 1.9 | 2.3 | 2 | 2.3 | 
CC(C)=CCOC1=C(CC=C(C)C)C(=O)c2c(O)cccc2C1=O | 1.9 | 1 | 11 | 4.3 | 1.6 | 21 | 
CC1(C)CCC2=C(O1)C(=O)c1cccc(O)c1C2=O | 12 | 3.2 | 18 | 2.7 | 2.6 | 21 | 
CC(C)=CCC1=C(O)C(=O)c2cccc(O)c2C1=O | 0.42 | 0.57 | 6.3 | 0.7 | 0.6 | 8.1 | 
O=C1C=C(O)c2cccc(O)c2C1=O | 90 | 28 | > 100 | 86 | > 100 | > 100 | 
CN(C)C1=CC(=O)c2c(O)cccc2C1=O | 19 | 16 | 32 | 35 | 30 | 38 | 
C=CC(C)(C)C1=C(O)C(=O)c2c(O)cccc2C1=O | 24 | 21 | 23 | 3.8 | 16 | 30 | 
CC(C)=CCOC1=CC(=O)c2cccc(O)c2C1=O | 4.5 | 2 | 7.3 | 7.7 | 19 | 23 | 
CC(C)=CCOC1=C(CC=C(C)C)C(=O)c2cccc(O)c2C1=O | 20 | 5.9 | 22 | 5.1 | 20 | 28 | 
CC1(C)C=CC2=C(O1)C(=O)c1c(O)cccc1C2=O | 2.3 | 2.4 | 19 | 4.8 | 3.9 | 19 | 
CC1(C)C2=C(OC1CI)C(=O)c1c(O)cccc1C2=O (centres undefined) | 1.3 | 1.6 | 2 | 0.4 | 0.41 | 2.5 | 
CC(C)=CCC1=C(O)C(=O)c2ccccc2C1=O [LAPACHOL] | 2.3 | 1.9 | 36 | 34 | 7.8 | 76 | 5
COC1=C(CC=C(C)C)C(=O)c2c(OC)cccc2C1=O | 18 | 21 | 28 | 5.8 | 17 | 45 | 
CC1(C)CCC2=C(O1)c1ccccc1C(=O)C2=O [LAPACHONE] | 0.81 | 1.1 | 2 | 0.76 | 0.69 | 2.3 | 
C=C(C)C1CC2=C(O1)C(=O)c1cccc(O)c1C2=O (centres undefined) | 0.8 | 0.82 | 2 | 0.83 | 0.94 | 2.2 | 
